PDI turbidity: blocks human protein disulfide isomerase activity | PDI insulin aggregation turbidity, A650, 90 min | inhibition, % at 10 µM | hit rate 0.052% among 350,000;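 active = mean inhibition across replicates of 30% or more, whatever share of single replicates reach that level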
Target sequence (P07237 whole entry, looked up): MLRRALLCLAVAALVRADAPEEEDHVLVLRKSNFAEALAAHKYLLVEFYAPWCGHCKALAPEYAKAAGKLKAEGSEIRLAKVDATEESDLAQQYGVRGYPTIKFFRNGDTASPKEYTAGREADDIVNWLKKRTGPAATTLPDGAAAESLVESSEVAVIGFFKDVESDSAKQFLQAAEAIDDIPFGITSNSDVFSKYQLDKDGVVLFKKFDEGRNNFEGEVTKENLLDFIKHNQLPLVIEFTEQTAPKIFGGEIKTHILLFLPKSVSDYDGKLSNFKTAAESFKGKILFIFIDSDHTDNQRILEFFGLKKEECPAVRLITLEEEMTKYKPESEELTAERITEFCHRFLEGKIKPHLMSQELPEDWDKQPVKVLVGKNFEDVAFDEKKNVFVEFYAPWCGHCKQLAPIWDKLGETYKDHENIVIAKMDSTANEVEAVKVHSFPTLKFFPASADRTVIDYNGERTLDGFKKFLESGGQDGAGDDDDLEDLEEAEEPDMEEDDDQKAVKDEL
Env fusion inh: inhibitors of HIV Env-mediated cell fusion; inhibition, % at 12.3 µM; AID 651610; HeLa-JRFL Env/CEM21 cell fusion, luciferase; hit rate 1.1% among 360,000;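 active = mean replicate inhibition score of at least 50 and every replicate individually at or above 50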;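 also: 0% = plate neutral controls and 100% = maraviroc near 300 nM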
ERp5 block: blocks human ERp5 reductase activity on insulin; hit rate 0.05% among 350,000; AID 651711; inhibition, % at 9.99 µM; ERp5 insulin aggregation, absorbance 650 nm, 90 min;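 active = mean replicate inhibition above about 25%, with every replicate also reaching it, limit read from the data, passing the limit was not always enough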
INS-1E GSIS act: GLuc luminescence reporter in INS-1E cells, primary screen for activators of glucose-dependent secretion of insulin; AID 743287; hit rate 0.61% among 370,000; activation, % at 16.6 µM; INS-1E GLuc reporter insulin secretion, 2-3 h;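 active = lowest replicate activation of at least 40%, so every replicate reaches that level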;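 also: 0% = median of neutral control wells and 100% = median of IBMX positive control wells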
FN deposit inh: fibronectin deposition inhibition; AH1F fibroblasts, Alexa488-fibronectin deposition fluorescence, overnight; inhibition, % at 12.6 µM; hit rate 0.086% among 350,000; AID 743247;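 active = mean inhibition across replicates of 30% or more, regardless of how many single replicates reach that level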;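 also: positive control wells lacked labelled fibronectin entirely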
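Assay system: AH1F fibroblasts assembling fluorescent fibronectin matrix; Amount: 10000 AH1F cells per well; Buffer or medium: DMEM, 2% serum; Probe or stimulus: Alexa488-fibronectin, 24 nM final in well; Doses: single compound dose, delivered by pin transfer; Incubation: 1 h adhesion, overnight exposure; Measured by: fluorescence 485/525 nm; Read-out: fibronectin deposition inhibition.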
Numbers without * were called inactive; nt = not tested or not shown; [ ] = remark or other dose. Most compounds without a hit are left out; they make up all but 1.4% or so of the library.

SMILES	PDI turbidity	Env fusion inh	ERp5 block	INS-1E GSIS act	FN deposit inh
COc1ccc(C(=O)CCS(=O)(=O)c2ccc(F)cc2)cc1OC	-3	-7	-1	60*	12
Cc1cccc(OCC(=O)N/N=C/c2cccn2C)c1	1	62*	1	-3	4
C[C@@H]1CN([C@@H](C)CO)C(=O)c2cc(NS(=O)(=O)c3ccc(Cl)cc3)ccc2O[C@@H](C)CCCCO[C@@H]1CN(C)Cc1ccc(C(F)(F)F)cc1	nt	31[16.7 µM]	4	-30	-3
COc1cc(OC)c2ccc(=O)oc2c1C(CC(=O)N1CCCC1)c1ccc(N(C)C)cc1 (stereo not given)	2	-35	9	-19	-8
CON(C)c1nc(OCCNC(=O)OCc2ccc(Cl)cc2Cl)nc(N(C)C)n1	17	139*	nt	nt	10
O=C(Nc1ccc(F)cc1F)c1csc(-c2ccccc2)n1	1	-22	0	-18	3
CCOC(=O)c1cc([N+](=O)[O-])c([N+](=O)[O-])cc1NC(C)=O	8	nt	1	61*	-2
Cc1noc(C)c1NC(=O)N(C)C[C@@H]1Oc2ccc(NC(=O)Cc3ccccc3)cc2C(=O)N([C@@H](C)CO)C[C@@H]1C	nt	-11[16.7 µM]	-2	5	nt
CCOc1ccc(S(=O)(=O)N2CCOCC2)cc1NC(=O)C1=COCCO1	-3	-13	-1	41*	5
C[C@@H]1CCCCO[C@@H](CN(C)Cc2ccccc2)[C@H](C)CN([C@H](C)CO)C(=O)c2cc(NC(=O)Nc3ccc4c(c3)OCO4)ccc2O1	nt	-63[16.7 µM]	-1	-18	6
O=C(Cc1cccnc1)N1CC(=O)N2[C@H](CO)[C@@H](c3ccc(C4=CCCC4)cc3)[C@H]2C1	nt	nt	-1	-9	-7
CO[C@H]1CC[C@H]2CCOc3c(C#N)cccc3C(=O)N(C)C[C@@H](OC)[C@H](C)C(=O)N(C)C[C@H]1O2	nt	-1[16.7 µM]	10	5	-2
COCCn1c(C)cc(C2=NNC(=Nc3ccc(Cl)cc3Cl)SC2)c1C	-15	-83	nt	nt	nt
COc1cc(SC)ccc1C(=O)Nc1nc2ccccc2[nH]1	0	92*	1	12	-5
O=C(CNC(=O)c1cccs1)Nc1cccc(S(=O)(=O)N2CCOCC2)c1	4	61*	-1	-2	nt
CCc1ccc(-c2nc(CSCC(=O)N3CCN(c4ccccn4)CC3)c(C)o2)cc1	0	86*	nt	nt	-1
CN1C(=O)c2cc(NC(=O)C3CCC3)ccc2OC[C@@H]2O[C@@H](CC(=O)NCc3ccccc3F)CC[C@H]21	nt	nt	-1	13	-7
Cc1noc(C)c1S(=O)(=O)N(C)C[C@H]1OCCCC[C@H](C)Oc2ccc(NC(=O)Nc3ccccc3)cc2C(=O)N([C@@H](C)CO)C[C@@H]1C	nt	65*[16.7 µM]	0	-14	-2
N#C/C(=C/c1ccc(-c2ccc(S(N)(=O)=O)cc2)o1)C(=O)Nc1ccccc1	6	-21	nt	116*	2
Cc1ccc(C)c(S(=O)(=O)N2CCN(C(=O)CCc3nc4ccccc4c(=O)[nH]3)CC2)c1	-6	-9	-13	-13	5
COc1ccc(C#Cc2ccc([C@@H]3[C@@H](CO)N4CCCCN(Cc5ccccc5F)C[C@@H]34)cc2)cc1	nt	nt	-3	95*	nt
CS(=O)(=O)Nc1ccc2c(c1)[C@@H]1C[C@@H](CC(=O)NCc3cccc(F)c3)O[C@H](CO)[C@@H]1O2	nt	11[16.7 µM]	-1	5	nt
CN(CC(=O)Nc1cc(S(=O)(=O)N2CCCCCC2)ccc1Cl)Cc1ccc2c(c1)OCO2	10	40	1	-9	10
CCN1C(=O)[C@H]2[C@H]3CN=C(SCc4ccc(OC)cc4)N3[C@@](CC)(C(=O)OC)[C@H]2C1=O	1	-10	-1	10	3
COc1ccc(C(=O)Nc2ccccc2C(=O)NCc2cccnc2)cc1OC	-3	-32	18	41*	nt
SMILES	PDI turbidity	Env fusion inh	ERp5 block	INS-1E GSIS act	FN deposit inh
COc1ccc(OC(F)(F)F)cc1CC1(C)C(=O)Nc2ccc(-c3ccsc3)cc21 (stereo not given)	-2	58*	-3	1	-2
COc1ccc2c3c(n(C)c2c1)[C@@H](CO)N(C(=O)c1ccccn1)CC31CN(C(=O)c2ccccn2)C1	nt	5[16.7 µM]	-15	7	nt
C[C@@H]1CCCCO[C@@H](CN(C)Cc2ccc(C(F)(F)F)cc2)[C@H](C)CN([C@H](C)CO)C(=O)c2cc(NS(=O)(=O)c3ccc(Cl)cc3)ccc2O1	nt	61*[16.7 µM]	-1	-20	-12
C[C@@H]1CN([C@@H](C)CO)C(=O)c2cccc(NS(=O)(=O)c3cccs3)c2O[C@@H]1CN(C)S(=O)(=O)c1ccc(Cl)cc1	nt	-53[16.7 µM]	8	-2	nt
O=C(NC(Nc1ncc(S(=O)(=O)c2ccc([N+](=O)[O-])cc2)s1)(C(F)(F)F)C(F)(F)F)c1ccc(Cl)cc1	1	144*	nt	nt	9
Cc1cc(NC(=O)COC(=O)c2oc3c(ccc4ccccc43)c2C)no1	3	-128	4	43*	7
O=C(N[C@H]1CC[C@@H](CCNS(=O)(=O)c2ccc(Cl)cc2)O[C@@H]1CO)c1cnccn1	nt	10[16.7 µM]	-9	2	nt
C[C@H](CO)N1C[C@H](C)[C@H](CN(C)C(=O)Cc2cccnc2)Oc2ncc(-c3cncnc3)cc2C1=O	nt	-34[16.7 µM]	-7	25	1
C[C@H](CO)N1C[C@H](C)[C@H](CN(C)Cc2ccc(C(F)(F)F)cc2)Oc2ccc(NC(=O)Nc3ccc4c(c3)OCO4)cc2C1=O	nt	9[16.7 µM]	9	-38	nt
CN(C)c1ncnc2c1ncn2C1OC(CO)C(O)C1O (stereo not given)	-5	nt	nt	nt	nt
O=C(C[C@H]1CC[C@@H](NC(=O)c2ccncc2)[C@H](CO)O1)Nc1ccccc1	nt	-4[16.7 µM]	-5	34	12
Clc1ccccc1CN(Cc1ccccc1)C(c1cccs1)c1nnnn1C1CCCC1 (stereo not given)	4	83*	nt	nt	-1
COc1ccc(C2=NOC(C(=O)Nc3cccnc3)C2)cc1OC (stereo not given)	2	7	0	75*	9
CN(C)c1ccc(O)c2c1CC1CC3[C@@H](N(C)C)C(=O)C(C(N)=O)=C(O)[C@]3(O)C(=O)C1=C2O (stereo not given in full)	1	73*	4	-3	2
Nc1nc(N)nc(-c2ccc(Cl)cc2)n1	-3	-69	nt	47*	-7
CN1CCCC1CCNS(=O)(=O)c1ccc(Br)cc1 (stereo not given)	5	nt	nt	nt	nt
CC(=O)N(C)C[C@@H]1Oc2cc(-c3cncnc3)ccc2S(=O)(=O)N([C@H](C)CO)C[C@H]1C	nt	-13[16.7 µM]	-9	1	7
CCS(=O)(=O)Nc1ccc2c(c1)C(=O)N(C)[C@H]1CC[C@@H](CC(=O)NCc3ccccc3F)O[C@H]1CO2	nt	-2[16.7 µM]	-1	3	-7
CCCCn1nc(C(=O)NC2CCCCC2)c2ccccc2c1=O	-1	11	4	nt	0
O=C1c2[nH]nc(-c3ccccc3)c2C(c2ccccc2)N1c1ccccc1 (stereo not given)	nt	-19	-1	49*	7
COc1ccc(S(=O)(=O)N(C)C[C@@H]2Oc3ccc(NS(=O)(=O)c4ccc(C)cc4)cc3CC(=O)N([C@H](C)CO)C[C@@H]2C)cc1	nt	28[16.7 µM]	nt	-2	nt
CN1CCN(C(=O)C[C@@H]2CC[C@@H]3[C@H](COC[C@H](O)CN3C(=O)Cc3ccccc3)O2)CC1	nt	-9[16.7 µM]	-3	-1	-2
